Laboratory results reported in paper PMC4944838 (Molecular cell, 2013).
Where no end group is shown, it is not given here. [ ]: non-standard residue; d: D form. pT = C[C@@H](OP(=O)(O)O)[C@H](N)C(=O)O

What was measured:
[1] = target: T1, Rad4-BRCT1,2 (Schizosaccharomyces pombe, UniProt P32372); assay: Co-crystallisation with Rad4-BRCT1,2; format: binding, S. pombe; settings: co-crystal X-ray structure
T1 sequence (P32372 1-186 limits assumed): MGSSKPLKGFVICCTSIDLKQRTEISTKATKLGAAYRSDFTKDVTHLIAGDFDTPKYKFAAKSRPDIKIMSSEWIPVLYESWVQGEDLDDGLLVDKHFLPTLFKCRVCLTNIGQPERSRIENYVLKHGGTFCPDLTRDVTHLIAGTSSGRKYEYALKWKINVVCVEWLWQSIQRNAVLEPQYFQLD
In short: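 S. pombe Rad4 BRCT1,2 construct expressed in E. coli and purified by affinity tags and conventional column chromatography. Crystals of protein and complexes grown by hanging-drop vapour diffusion. Diffraction data collected from single crystals on a home source or synchrotron. Structures phased by molecular replacement and refined.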

[2] = target: Rad4-BRCT1,2 (BRCT1,2 segment of S. pombe Rad4^TopBP1) (S. pombe) (UniProt P32372); assay: fluorescence polarisation
[3] = target: Rad4-BRCT1,2 K151E (S. pombe) (UniProt P32372); assay: fluorescence polarisation
[4] = target: Rad4-BRCT1,2 K56E (S. pombe) (UniProt P32372); assay: fluorescence polarisation
[5] = target: Rad4-BRCT3,4 (BRCT3,4 segment of S. pombe Rad4^TopBP1) (S. pombe) (UniProt P32372); assay: fluorescence polarisation
Chain of Rad4-BRCT3,4 (BRCT3,4 segment of S. pombe Rad4^TopBP1) (S. pombe) (P32372 291-494): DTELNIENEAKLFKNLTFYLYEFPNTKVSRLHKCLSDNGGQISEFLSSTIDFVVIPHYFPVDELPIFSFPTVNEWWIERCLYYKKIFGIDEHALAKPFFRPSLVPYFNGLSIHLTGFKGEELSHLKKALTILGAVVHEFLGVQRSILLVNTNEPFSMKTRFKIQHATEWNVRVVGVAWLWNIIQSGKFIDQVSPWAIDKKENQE

[6] = target: T2, Rad4-BRCT1,2 K56E (S. pombe, UniProt P32372 1-186, K56E); assay: fluorescence polarisation
T2 sequence: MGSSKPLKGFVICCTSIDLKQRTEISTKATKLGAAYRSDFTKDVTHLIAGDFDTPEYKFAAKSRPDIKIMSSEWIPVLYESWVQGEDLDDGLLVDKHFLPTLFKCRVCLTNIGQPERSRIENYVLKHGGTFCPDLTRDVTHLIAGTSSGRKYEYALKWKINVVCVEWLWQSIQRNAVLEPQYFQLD

[7] = target: T3, Rad4-BRCT1,2 K151E (S. pombe, UniProt P32372 1-186, K151E); assay: fluorescence polarisation
T3 sequence: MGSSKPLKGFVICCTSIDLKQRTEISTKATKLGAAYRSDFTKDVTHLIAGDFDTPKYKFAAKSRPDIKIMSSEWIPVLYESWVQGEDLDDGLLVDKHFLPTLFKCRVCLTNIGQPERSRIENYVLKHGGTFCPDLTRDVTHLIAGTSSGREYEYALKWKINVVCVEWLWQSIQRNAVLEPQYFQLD

## 184 – Val Pro Glu pThr Val – 188
[1]
  site occupancy in co-crystal structure with Rad4-BRCT1,2 (in words): peptide molecules bound to both BRCT domains

## 232 – Val Glu Ser pThr Pro – 236 [Crb2 phosphopeptide (residues 229-241)]
[1]
  site occupancy in co-crystal structure with Rad4-BRCT1,2 (in words): only the BRCT2 site was occupied

## Crb2 peptide phosphorylated on both Thr215 and Thr235 (fluorescence polarisation)
[2]
  Kd: 1970 nM

## Crb2-pThr187 phosphopeptide, fluorescently labelled
[2]
  Kd: 500 nM
[3]
  Kd: 400 nM
[4]
  Kd: 2200 nM

## Rad9 C-terminal tail peptide phosphorylated on Ser423
[5]
  Kd: 8600 nM

## Rad9 C-terminal tail peptide phosphorylated on Thr412
[5]
  Kd: 1900 nM

## Rad9 C-terminal tail peptide phosphorylated on Thr412 and Ser423
[5]
  Kd: 6400 nM

## RVES[pT]PPAFLP (also: fluorescein label, site not given here) [Crb2-pThr235 phosphopeptide, fluorescently labelled]
[6]
  Kd: 11700 nM
[7]
  Kd: 59000 nM
